This is an account of results in ChEMBL document CHEMBL1129731, “The chemistry of pseudomonic acid. 17. Dual-action C-1 oxazole derivatives of pseudomonic acid having an extended spectrum of antibacterial activity” (J Med Chem, 1996).

In data set [1] the test system is Proteus mirabilis. Kind of data set: compound was tested for antibacterial activity against Pr. mirabilis C889. The format is functional. In short, it runs like this: (§1)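 Broth microdilution in Mueller–Hinton broth; overnight broth cultures added to final 5 × 10^5 cfu/mL; incubated 37 °C, 18 h. MIC (µg/mL) taken as lowest concentration inhibiting growth.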
Data set [2] can be described thus: Pharmacokinetic parameter Tmax was determined in blood level in mouse after oral administration. The class given is ADME, organism-based. In short, it runs like this: (§2)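 CD1 male mice (18–22 g), nonfasted, groups of five; 50 mg/kg in 0.2 mL, dissolved in 10% ethanol then diluted 1:9 with 1% HPMC in water (po) or PBS pH 7.3 (sc). Blood sampled 5–240 min; levels by Bacillus subtilis agar bioassay (pH 7.0, 30 °C overnight) against standards in heparinized mouse blood.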

Data set [3] concerns Bacteroides fragilis. Briefly: compound was tested for antibacterial activity Bacteroides fragilis NCTC 10581. The class given is functional.
Data set [4] concerns Mus musculus. Briefly: Total […] dose against Staphylococcus aureus after […] administration (1+5 hr post infection) to mouse. The format is organism-based. Conditions: in vivo, po. The essentials: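 CD1 male mice, groups of five, infected ip with S. aureus Smith, 1.3 × 10^10 cfu (po groups) or 5 × 10^9 cfu (sc groups); dosed po or sc at 1 + 5 h postinfection, 0.2 mL/mouse. CD50 = total dose protecting 50% of mice from death, scored day 2 postinfection.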

The subject of data set [5] is Staphylococcus aureus. Kind of data set: compound was tested for antibacterial activity against Staphylococcus aureus NCTC 6571. The format is functional. In short, it runs like this:
as §1

For data set [6], the system named is Pseudomonas aeruginosa. Briefly: compound was tested for antibacterial activity against Pseudomonas aeruginosa K799 wt. The format is functional. The essentials:
as §1

Data set [7] has as its system Staphylococcus aureus. Briefly: compound was tested for antibacterial activity against Staphylococcus aureus C 37. The format is functional.
The subject of data set [8] is Haemophilus influenzae. Briefly: compound was tested for antibacterial activity against Haemophilus influenzae Q1. The class given is functional. The essentials:
(§3)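 Broth microdilution in Mueller–Hinton broth supplemented (final) with 5% heat-inactivated horse serum, 0.02 mg/mL hematin and 0.08 mg/mL NAD; inoculum 5 × 10^5 cfu/mL from overnight broth cultures; 37 °C for 18 h; MIC (µg/mL) read as lowest concentration inhibiting growth.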

Data set [9] deals with Mus musculus. Briefly: Pharmacokinetic parameter AUC was determined in blood level in mouse after subcutaneous administration. The format is ADME, organism-based. To be noted: in vivo, sc. The essentials: as §2
Data set [10] relates to Escherichia coli. Briefly: compound was tested for antibacterial activity against Escherichia coli DC2. The format is functional. In short, it runs like this:
as §1

Data set [11] addresses T1, Isoleucine--tRNA ligase (Staphylococcus aureus, UniProt P41972).
T1 sequence (P41972 whole entry): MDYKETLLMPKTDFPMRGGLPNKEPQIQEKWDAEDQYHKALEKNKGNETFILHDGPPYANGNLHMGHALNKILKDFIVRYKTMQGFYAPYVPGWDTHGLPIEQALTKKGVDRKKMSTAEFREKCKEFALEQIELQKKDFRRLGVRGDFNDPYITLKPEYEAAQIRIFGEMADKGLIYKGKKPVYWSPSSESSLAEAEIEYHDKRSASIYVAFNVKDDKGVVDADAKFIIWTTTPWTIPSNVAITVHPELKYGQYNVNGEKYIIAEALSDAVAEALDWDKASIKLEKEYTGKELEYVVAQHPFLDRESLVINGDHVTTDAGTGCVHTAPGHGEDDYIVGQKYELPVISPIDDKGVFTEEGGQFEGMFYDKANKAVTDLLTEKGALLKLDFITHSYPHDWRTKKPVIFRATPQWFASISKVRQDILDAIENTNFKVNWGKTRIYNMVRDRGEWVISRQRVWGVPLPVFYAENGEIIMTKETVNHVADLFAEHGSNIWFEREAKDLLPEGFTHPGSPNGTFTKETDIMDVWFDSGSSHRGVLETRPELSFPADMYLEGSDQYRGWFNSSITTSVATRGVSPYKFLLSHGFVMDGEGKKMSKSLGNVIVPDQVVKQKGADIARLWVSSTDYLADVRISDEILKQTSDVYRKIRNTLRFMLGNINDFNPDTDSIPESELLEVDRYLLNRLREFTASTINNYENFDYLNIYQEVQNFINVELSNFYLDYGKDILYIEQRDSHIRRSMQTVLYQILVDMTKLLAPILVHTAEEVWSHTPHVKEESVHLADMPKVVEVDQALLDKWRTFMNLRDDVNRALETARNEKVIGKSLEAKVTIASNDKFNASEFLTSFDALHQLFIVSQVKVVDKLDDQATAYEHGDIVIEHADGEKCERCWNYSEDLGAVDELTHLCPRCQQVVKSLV
Kind of data set: compound was tested for inhibitory activity of isoleucyl-tRNA synthetase (IRS). The class given is functional.

The subject of data set [12] is Staphylococcus aureus. Kind of data set: compound was tested for antibacterial activity against Staphylococcus aureus F 89. The format is functional. In short, it runs like this: as §1
The nature of data set [13]: Pharmacokinetic parameter Tmax was determined in blood level in mouse after subcutaneous administration. The format is ADME, organism-based. Conditions: sc. The essentials: as §2
Data set [14] deals with Enterobacter cloacae. Kind of data set: compound was tested for antibacterial activity against Ent. cloacae N1. The class given is functional.
In data set [15] the test system is Streptococcus pyogenes. Kind of data set: compound was tested for antibacterial activity against Streptococcus pyogenes CN10. The class given is functional. In short, it runs like this: as §3
Data set [16] deals with Mus musculus. Kind of data set: Pharmacokinetic parameter AUC was determined in blood level in mouse after oral administration. The class given is ADME, organism-based. To be noted: in vivo. The essentials:
as §2

The subject of data set [17] is Mus musculus. Briefly: Total […] dose against Staphylococcus aureus after sc administration (1+5 hr post infection) to mouse. To be noted: in vivo.
Data set [18] has as its system Escherichia coli. Briefly: compound was tested for antibacterial activity against Escherichia coli DC0. The format is functional.
Data set [19] is described as follows: Pharmacokinetic parameter Cmax was determined in blood level in mouse after oral administration. The class given is ADME, organism-based. Further details: route oral. In short, it runs like this:
as §2

In data set [20] the test system is Staphylococcus epidermidis. Briefly: compound was tested for antibacterial activity aagainst Staphylococcus epidermidis PHLN 20. The class given is functional. In short, it runs like this: as §1
Data set [21] relates to Moraxella catarrhalis. Kind of data set: compound was tested for antibacterial activity against Moraxella catarrhalis 1502. The class given is functional. The essentials:
as §3

In data set [22] the test system is Klebsiella pneumoniae. Kind of data set: compound was tested for antibacterial activity against Klebsiella pneumoniae E70. The format is functional. The essentials:
as §1

Data set [23] relates to Enterococcus faecalis. Briefly: compound was tested for antibacterial activity against Ent. faecalis I. The class given is functional. In short, it runs like this: as §1
For data set [24], the system named is Mus musculus. Briefly: Pharmacokinetic parameter Cmax was determined in blood level in mouse after subcutaneous administration. The class given is ADME, organism-based. Further details: route subcutaneous. To be noted: in vivo, sc. The essentials:
as §2

Data set [25] concerns Streptococcus pneumoniae. Briefly: compound was tested for antibacterial activity against Strep. pneumoniae 1761. The format is functional. In short, it runs like this: as §3
Data set [26] concerns Staphylococcus aureus. Kind of data set: Minimum inhibitory activity against Staphylococcus aureus C 7. The class given is functional. The essentials:
as §1

Data set [27] concerns Staphylococcus aureus. Briefly: Minimum inhibitory activity against Staphylococcus aureus NCTC 6571. The class given is functional. In short, it runs like this:
as §1

Data set [28] has as its target T1, Isoleucine--tRNA ligase. Kind of data set: Inhibitory activity against isoleucyl-tRNA synthetase (IRS) of Staphylococcus aureus NCTC 6571.
Data set [29] deals with T1, Isoleucine--tRNA ligase. Kind of data set: Inhibitory activity against isoleucyl-tRNA synthetase (IRS) of Staphylococcus aureus 11481. The format is functional.
The subject of data set [30] is Staphylococcus aureus. Briefly: Minimum inhibitory activity against Staphylococcus aureus 11481. The format is functional. The essentials:
as §1

The target of data set [31] is T1, Isoleucine--tRNA ligase. Kind of data set: Inhibitory activity against isoleucyl-tRNA synthetase (IRS) of Staphylococcus aureus. The format is functional.

Structures are written as SMILES. pIC50: −log10 of the molar value. Converted amounts (≈) assume the structure as drawn.

One may read the Tmax as the time from dosing to the highest level. One may read the IC50 as the point on the concentration scale where inhibition reaches its midpoint. A lower IC50 goes with greater potency in that assay. Broadly, the Cmax is the maximum level reached in the sampled fluid or tissue. What is called pIC50 is −log10 of the IC50, conventionally taken in molar units. Low values mean a high IC50, high ones a low IC50.

For the compound `C/C(=C\c1ncc(-c2ccc([N+](=O)[O-])o2)o1)C[C@@H]1OC[C@H](C[C@@H]2O[C@H]2[C@@H](C)[C@H](C)O)[C@@H](O)[C@H]1O`, the MIC is more than 64 µg/mL in data set [1]; 2 µg/mL (≈ 4.18 µM) in data set [3]; less than 0.06 µg/mL in [5]; more than 64 µg/mL in data set [6]; 4 µg/mL (≈ 8.36 µM) in data set [7]; less than 0.06 µg/mL in data set [8]. Besides, the MIC in data set [10] was less than 0.06 µg/mL; in data set [12], 4 µg/mL (≈ 8.36 µM); in [14], 4 µg/mL (≈ 8.36 µM); in data set [15], less than 0.06 µg/mL; in [18] it was 16 µg/mL (≈ 33.4 µM); in [20], less than 0.06 µg/mL. The MIC in data set [21] was less than 0.06 µg/mL; in data set [22], more than 64 µg/mL; in [23] it was 16 µg/mL (≈ 33.4 µM); in data set [25] it was less than 0.06 µg/mL. Further, the values for the Tmax in [2] and in [13] were 15 min and 5 min, respectively. The CD50 in [4] came to 3.2 mg/kg; in data set [17] it was 1.2 mg/kg. Also, the results for the AUC in data set [9] and in data set [16] were 2407 ug m-1 min-1 and 1734 ug m-1 min-1, respectively. The compound further had an IC50 in data set [11] of 400 µg/mL (≈ 836 µM). The Cmax in data set [19] turned out to be 28700 ng/mL; in data set [24] it was 30500 ng/mL.
In the case of `C/C(=C\c1ncc(-c2ccc([N+](=O)[O-])s2)o1)C[C@@H]1OC[C@H](C[C@@H]2O[C@H]2[C@@H](C)[C@H](C)O)[C@@H](O)[C@H]1O`, the MIC in data set [1] is more than 64 µg/mL; in [3], 2 µg/mL (≈ 4.04 µM); in data set [26], 32 µg/mL (≈ 64.7 µM); in data set [5], 0.125 µg/mL (≈ 0.253 µM); in data set [6], more than 64 µg/mL; in data set [7], 8 µg/mL (≈ 16.2 µM). The MIC was less than 0.06 µg/mL in [8]; less than 0.06 µg/mL in [10]; 8 µg/mL (≈ 16.2 µM) in [12]; 0.13 µg/mL (≈ 0.263 µM) in [27]; more than 64 µg/mL in data set [14]; less than 0.06 µg/mL in data set [15]. For the same compound, the MIC in data set [30] was 8 µg/mL (≈ 16.2 µM); in data set [18], more than 64 µg/mL; in data set [20], less than 0.06 µg/mL; in data set [21], less than 0.06 µg/mL; in data set [22], more than 64 µg/mL; in data set [23], more than 64 µg/mL. The MIC in [25] was less than 0.06 µg/mL. The pIC50 in data set [28] is 8.18; in data set [29], 6.62.
In the case of `C/C(=C\c1ncc(-c2ccc([N+](=O)[O-])cc2)o1)C[C@@H]1OC[C@H](C[C@@H]2O[C@H]2[C@@H](C)[C@H](C)O)[C@@H](O)[C@H]1O`, the MIC was more than 64 µg/mL in data set [1]; more than 64 µg/mL in [3]; 0.125 µg/mL (≈ 0.256 µM) in data set [5]; more than 64 µg/mL in data set [6]; more than 64 µg/mL in data set [7]; 0.25 µg/mL (≈ 0.512 µM) in data set [8]. The MIC is less than 0.06 µg/mL in data set [10]; more than 64 µg/mL in data set [12]; 32 µg/mL (≈ 65.5 µM) in data set [14]; 0.125 µg/mL (≈ 0.256 µM) in data set [15]; 64 µg/mL (≈ 131 µM) in data set [18]; 0.125 µg/mL (≈ 0.256 µM) in data set [20]. Further, the MIC in data set [21] was 1 µg/mL (≈ 2.05 µM); in data set [22], more than 64 µg/mL; in data set [23], 32 µg/mL (≈ 65.5 µM); in data set [25], less than 0.06 µg/mL. The compound further had a pIC50 in data set [31] of 8.10.
